What was measured:
[1] = target: T1, Estrogen receptor (Mus musculus) (UniProt O08537+P19785); assay: Percent inhibition of estrone stimulated uterotrophic effect in mice at 150 ug; type: functional
How it was run: (§1)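 Immature mice given test compound per animal sc on three consecutive days together with 0.4 μg estrone/animal/day. Killed 24 h after last injection; uteri fixed in Bouin, dried 100 °C 24 h and weighed. Inhibition = 100 − [(W_S,T − W_V)/(W_S − W_V) × 100] using relative uterus weights; 6-10 animals; Wilcoxon-Mann-Whitney U test.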

MCF7 [2] = assay: Effect on [3H]thymidine incorporation into estrogen receptor positive MCF-7 human breast cancer cells at 1*10^-6 M (control = 10.2+/-1.4); type: functional
How it was run: (§2)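 MCF-7 cells were grown in MEM with charcoal-treated 5% newborn calf serum and phenol red, then treated with compounds in 0.1% DMF (renewed on day 4) alongside DMF controls. They were labeled 3 days later with 1 µCi [³H]thymidine per well for 2 h, and incorporated radioactivity per dish was measured; mean of six dishes ± SD; % T/C.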

MCF7 [3] = assay: Effect on Estrogen receptor positive MCF-7 human breast cancer cell proliferation at 1x10E-6M (control = 24.4+/-3.8); type: functional
How it was run: (§3)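 MCF-7 cells were kept in MEM with 5% charcoal-treated newborn calf serum and phenol red for 2 weeks, then about 2×10^4 cells were plated per well. Compounds in 0.1% DMF were added 2 days later and renewed on day 4; DMF alone served as control. Coulter cell counts were taken on day 5; mean of six dishes ± SD; % T/C.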

[4] = target: T1, Estrogen receptor (Mus musculus); assay: Anti-uterotrophic effect in mice as relative uterine weight(mg) at 150 ug; type: functional
How it was run: (§4)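 Immature mice received the compound sc per animal on three consecutive days, alone or with 0.4 µg estrone per animal per day. Uteri were taken 24 h after the last injection, Bouin-fixed, dried at 100 °C for 24 h and weighed. Relative uterus weight = dry weight (mg)/body weight (g) × 100; mean of 6-10 animals ± SD; Mann-Whitney U test.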

MCF7 [5] = assay: Effect on Estrogen receptor positive MCF-7 human breast cancer cell proliferation at 1x10E-6M; type: functional; how it was run: as §3
MCF7 [6] = assay: Effect on [3H]thymidine incorporation into estrogen receptor positive MCF-7 human breast cancer cells at 1x10E-6M; type: functional; how it was run: as §2
MCF7 [7] = assay: Effect on Estrogen receptor positive MCF-7 human breast cancer cell proliferation at 5x10E-6M; type: functional; how it was run: as §3
[8] = target: T1, Estrogen receptor (Mus musculus); assay: Anti-uterotrophic effect in mice as relative uterine weight(mg) at 15 ug; type: functional; how it was run: as §4
[9] = target: T1, Estrogen receptor (Mus musculus); assay: Uterotrophic effect in mice as relative uterine weight(mg) at 150 ug (control = […]+/-1.7); type: functional, tissue-based
MCF7 [10] = assay: Effect on [3H]thymidine incorporation into estrogen receptor positive MCF-7 human breast cancer cells at 5x10E-6M; type: functional
How it was run: (§5)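 MCF-7 cells in improved MEM with glutamine, gentamycin and 5% newborn calf serum, switched to charcoal-treated serum two weeks ahead; phenol red present; 37 °C, 5% CO2. About 2×10^4 cells plated per well; compound in 0.1% DMF added 2 days later, renewed on day 4; labelled 3 days later with 1 μCi [3H]thymidine per well for 2 h; cpm/dish, mean of six dishes ± SD.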

Mus musculus [11] = species on record: Mus musculus; assay: Relative tumor weight in treated compared to control mice bearing hormone-dependent transplanted MXT mammary tumors at 12.5 mg
Mus musculus [12] = species on record: Mus musculus; assay: Anti-tumor activity in hormone-dependent transplant MXT mammary tumor bearing mice at 12.5 mg (control=197+/-130); type: functional
[13] = target: T1, Estrogen receptor (Mus musculus); assay: Uterotrophic effect in mice as relative uterine weight(mg) at 15 ug (control = […]+/-1.7); type: functional, tissue-based
[14] = target: T1, Estrogen receptor (Mus musculus); assay: Percent inhibition of estrone stimulated uterotrophic effect in mice at 15 ug; type: functional; how it was run: as §1
MCF7 [15] = assay: Effect on Estrogen receptor positive MCF-7 human breast cancer cell proliferation at 5x10E-6M (control = 24.4+/-3.8); type: functional; how it was run: as §3
[16] = target: T1, Estrogen receptor (Mus musculus); assay: Anti-uterotrophic effect in hormone-dependent transplant MXT bearing mice as relative uterine weight in treated and control mice at 12.5 mg (control=100+/-24); type: functional
MCF7 [17] = assay: Effect on [3H]thymidine incorporation into estrogen receptor positive MCF-7 human breast cancer cells at 5*10e-6 M (control = 10.2+/-1.4); type: functional; how it was run: as §5
Mus musculus [18] = species on record: Mus musculus; assay: Anti-tumor activity in hormone-dependent transplant MXT mammary tumor bearing mice at 12.4 mg (control=534+/-652); type: functional
MCF7 [19] = assay: Effect on [3H]thymidine incorporation into estrogen receptor positive MCF-7 human breast cancer cells at 5x10E-6M (control = 7.7+/-0.8); type: functional; how it was run: as §5
MCF7 [20] = assay: Effect on Estrogen receptor positive MCF-7 human breast cancer cell proliferation at 1x10E-6M (control = 22.3+/-3.3); type: functional; how it was run: as §3
Mus musculus [21] = species on record: Mus musculus; assay: Relative tumor weight in treated compared to control mice bearing hormone-dependent transplanted MXT mammary tumors at 12.4 mg; type: functional
MCF7 [22] = assay: Effect on Estrogen receptor positive MCF-7 human breast cancer cell proliferation at 5x10E-6M (control = 22.3+/-3.3); type: functional; how it was run: as §3
Mus musculus [23] = species on record: Mus musculus; assay: Relative tumor weight in treated compared to control mice bearing hormone-dependent transplanted MXT mammary tumors at 6.2 mg; type: functional
[24] = target: T1, Estrogen receptor (Mus musculus); assay: Anti-uterotrophic effect in hormone-dependent transplant MXT bearing mice as relative uterine weight in treated and control mice at 12.4 mg (control=100+/-30); type: functional
MCF7 [25] = assay: Effect on [3H]thymidine incorporation into estrogen receptor positive MCF-7 human breast cancer cells at 1x10E-6M (control = 7.7+/-0.8); type: functional; how it was run: as §2
[26] = target: T1, Estrogen receptor (Mus musculus); assay: Anti-uterotrophic effect in hormone-dependent transplant MXT bearing mice as relative uterine weight in treated and control mice at 6.2 mg (control=100+/-30); type: functional
[27] = target: T1, Estrogen receptor (Mus musculus); assay: Uterotrophic effect in mice as relative uterine weight(mg) at 150 ug (control = 12.4+/-3.7); type: functional, tissue-based
How it was run: (§6)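 Immature mice dosed sc per animal on three consecutive days; vehicle controls. Killed and weighed 24 h after last injection; uteri fixed in Bouin solution 2 h, washed with alcoholic LiCl, dried at 100 °C for 24 h. Relative uterus weight = uterine dry weight (mg)/body weight (g) × 100; mean of 6-10 animals ± SD.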

Mus musculus [28] = species on record: Mus musculus; assay: Anti-tumor activity in hormone-dependent transplant MXT mammary tumor bearing mice at 6.2 mg (control=534+/-652); type: functional
[29] = target: T1, Estrogen receptor (Mus musculus); assay: Uterotrophic effect in mice as relative uterine weight(mg) at 15 ug (control = 12.4+/-3.7); type: functional, tissue-based; how it was run: as §6
MCF7 [30] = assay: Effect on [3H]thymidine incorporation into estrogen receptor positive MCF-7 human breast cancer cells at 1*10^-6 M (control = 10.6+/-1.9); type: functional; how it was run: as §2
MCF7 [31] = assay: Effect on Estrogen receptor positive MCF-7 human breast cancer cell proliferation at 1x10E-6M (control = 25.4+/-3.1); type: functional; how it was run: as §3
MCF7 [32] = assay: Effect on [3H]thymidine incorporation into estrogen receptor positive MCF-7 human breast cancer cells at 5*10e-6 M (control = 10.6+/-1.9); type: functional; how it was run: as §5
MCF7 [33] = assay: Effect on Estrogen receptor positive MCF-7 human breast cancer cell proliferation at 5x10E-6M (control = 25.4+/-3.1); type: functional; how it was run: as §3

T1 sequence (O08537 whole entry, looked up): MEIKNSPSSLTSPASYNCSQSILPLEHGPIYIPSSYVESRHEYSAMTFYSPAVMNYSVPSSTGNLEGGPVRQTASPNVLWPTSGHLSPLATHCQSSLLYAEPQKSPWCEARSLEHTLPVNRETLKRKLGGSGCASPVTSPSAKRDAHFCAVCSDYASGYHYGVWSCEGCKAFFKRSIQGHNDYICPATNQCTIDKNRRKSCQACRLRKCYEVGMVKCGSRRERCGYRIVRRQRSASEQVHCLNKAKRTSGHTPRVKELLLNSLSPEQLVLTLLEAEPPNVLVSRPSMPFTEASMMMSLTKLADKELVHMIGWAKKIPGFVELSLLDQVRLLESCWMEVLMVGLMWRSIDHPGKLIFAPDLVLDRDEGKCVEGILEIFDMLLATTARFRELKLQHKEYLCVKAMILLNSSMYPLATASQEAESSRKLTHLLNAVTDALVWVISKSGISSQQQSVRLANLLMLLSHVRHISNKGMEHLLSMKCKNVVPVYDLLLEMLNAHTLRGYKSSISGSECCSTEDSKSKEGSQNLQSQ
T1 sequence (P19785 whole entry, looked up): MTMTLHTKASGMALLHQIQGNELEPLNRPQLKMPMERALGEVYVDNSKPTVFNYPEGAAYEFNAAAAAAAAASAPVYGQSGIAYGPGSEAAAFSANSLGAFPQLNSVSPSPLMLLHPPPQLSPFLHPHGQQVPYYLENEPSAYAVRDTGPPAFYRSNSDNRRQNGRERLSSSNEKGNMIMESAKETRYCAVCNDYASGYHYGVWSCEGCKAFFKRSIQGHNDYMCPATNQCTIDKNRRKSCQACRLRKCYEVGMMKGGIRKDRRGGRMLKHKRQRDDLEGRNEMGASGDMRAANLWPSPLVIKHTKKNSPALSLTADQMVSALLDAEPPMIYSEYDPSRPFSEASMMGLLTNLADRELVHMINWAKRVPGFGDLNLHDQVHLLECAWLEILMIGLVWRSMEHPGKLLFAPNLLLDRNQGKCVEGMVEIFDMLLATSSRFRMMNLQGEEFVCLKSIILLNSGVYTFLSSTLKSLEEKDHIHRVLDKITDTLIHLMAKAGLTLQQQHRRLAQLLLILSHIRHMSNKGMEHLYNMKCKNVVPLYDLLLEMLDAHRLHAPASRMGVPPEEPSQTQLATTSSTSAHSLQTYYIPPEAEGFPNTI

inhibition [1] [%]	Relative uterus weight [4] [mg]	Relative uterus weight [8] [mg]	Relative uterus weight [9] [mg]	Relative uterus weight [13] [mg]	inhibition [14] [%]	SMILES	T/C (MCF7 [5]) [%]	T/C (MCF7 [6]) [%]	T/C (MCF7 [7]) [%]	T/C (MCF7 [10]) [%]	also measured
77	22.4	34.2	20.2	14.6	39	Cc1c(-c2ccc(O)cc2)n(CCCCCCNC(C)c2ccccn2)c2ccc(O)cc12 (stereo not given)	52	46	39	12	Activity (MCF7 [2]): 4600; Cell no/dish (MCF7 [3]): 126000; T/C (Mus musculus [11]): 75%; Tumor weight (Mus musculus [12]): 148 mg; Cell no/dish (MCF7 [15]): 95000; T/C [16]: 96%; Activity (MCF7 [17]): 1200
31	36.9	46.6	–	–	–	Cc1c(-c2ccc(O)cc2)n(CCCCCCNCc2ccccn2)c2ccc(O)cc12	48	13	23	5	Tumor weight (Mus musculus [18]): 169 mg; Activity (MCF7 [19]): 400; Cell no/dish (MCF7 [20]): 106000; T/C (Mus musculus [21]): 31%; Cell no/dish (MCF7 [22]): 52000; T/C (Mus musculus [23]): 71%; T/C [24]: 137%; Activity (MCF7 [25]): 1000; T/C [26]: 119%; Relative uterus weight [27]: 24.9 mg; Tumor weight (Mus musculus [28]): 378 mg; Relative uterus weight [29]: 27.9 mg
51	30.5	32.8	26	14.7	42	CCC(NCCCCCCn1c(-c2ccc(O)cc2)c(C)c2cc(O)ccc21)c1ccccn1 (stereo not given)	77	99	54	79	Activity (MCF7 [30]): 10500; Cell no/dish (MCF7 [31]): 195000; Activity (MCF7 [32]): 8400; Cell no/dish (MCF7 [33]): 137000
